According to ChEMBL document CHEMBL4673250, “Analogs of nitrofuran antibiotics are potent GroEL/ES inhibitor pro-drugs” (Bioorg Med Chem, 2020):
Active and inactive are the calls of the source. The calls are words filed in the database; no cut-off is given here.

Assays:
[1] = tested on: Enterococcus faecium; assay: Antibacterial activity against Enterococcus faecium ATCC 19434 assessed as reduction in bacterial growth by serial dilution method; type: functional, organism-based
[2] = tested on: Staphylococcus aureus; assay: Antibacterial activity against Staphylococcus aureus ATCC 25923 assessed as reduction in bacterial growth by serial dilution method; type: functional, organism-based
[3] = tested on: Klebsiella pneumoniae; assay: Antibacterial activity against Klebsiella pneumoniae ATCC 13883 assessed as reduction in bacterial growth by serial dilution method; type: functional, organism-based
[4] = tested on: Acinetobacter baumannii; assay: Antibacterial activity against Acinetobacter baumannii ATCC 19606 assessed as reduction in bacterial growth by serial dilution method; type: functional, organism-based; conditions: ATCC 19606 = CIP 70.34 = JCM 6841
[5] = tested on: Pseudomonas aeruginosa; assay: Antibacterial activity against Pseudomonas aeruginosa ATCC 10145 assessed as reduction in bacterial growth by serial dilution method; type: functional, organism-based
[6] = tested on: Enterobacter cloacae; assay: Antibacterial activity against Enterobacter cloacae ATCC 13047 assessed as reduction in bacterial growth by serial dilution method; type: functional, organism-based
[7] = tested on: Escherichia coli; assay: Antibacterial activity against Escherichia coli assessed as reduction in bacterial growth by serial dilution method; type: functional, organism-based
Method in brief: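 Liquid-culture proliferation in media supplemented with physiological free calcium and magnesium; cultures started at OD600 = 0.01, exposed to 8-point 3-fold dilution series (100 μM to 46 nM), grown to mid-log phase (OD600 ~0.4–0.6), then final OD600 read. E. coli strain NEB 5-alpha (DH5α derivative).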

[8] = target: T1, E. coli GroEL/ES (Escherichia coli, UniProt P0A6F5); assay: Inhibition of Escherichia coli GroEL/ES-mediated refolding of the denatured malate dehydrogenase; type: protein-complex assay
T1 sequence (P0A6F5 whole entry, looked up): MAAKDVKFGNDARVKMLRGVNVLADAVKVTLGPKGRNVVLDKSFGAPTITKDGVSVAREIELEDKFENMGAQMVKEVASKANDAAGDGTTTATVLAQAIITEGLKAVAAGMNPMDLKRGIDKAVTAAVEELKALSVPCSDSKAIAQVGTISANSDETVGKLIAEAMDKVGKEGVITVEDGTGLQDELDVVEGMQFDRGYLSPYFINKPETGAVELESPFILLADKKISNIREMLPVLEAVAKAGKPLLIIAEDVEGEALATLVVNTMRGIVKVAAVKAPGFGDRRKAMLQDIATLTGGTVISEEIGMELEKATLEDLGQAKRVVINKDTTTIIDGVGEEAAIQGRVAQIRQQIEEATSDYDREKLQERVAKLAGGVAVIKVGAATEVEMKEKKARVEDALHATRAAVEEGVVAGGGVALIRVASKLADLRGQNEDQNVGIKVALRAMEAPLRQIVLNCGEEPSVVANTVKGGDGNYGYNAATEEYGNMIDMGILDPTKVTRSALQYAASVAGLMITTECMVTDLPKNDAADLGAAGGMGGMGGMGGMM
Method in brief: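 E. coli GroEL/ES-mediated refolding of denatured MDH as the reporter enzyme. IC50 values are averages from at least four replicates. […] GroEL tetradecamer is present at 50 nM during the refolding cycle. DMSO serves as the negative control.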

[9] = target: T1, E. coli GroEL/ES; assay: Inhibition of Escherichia coli GroEL/ES-mediated refolding of the denatured malate dehydrogenase in presence of Escherichia coli type 1 NfsB nitroreductase; type: protein-complex assay
Method in brief: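 GroEL/ES-dMDH refolding with 10 µg/mL E. coli NfsB added to the initial GroEL/ES-dMDH mix. After compound stamping, NADH (2.4 mM stock) is added and the mix is incubated 10 min at 37°C to bioactivate nitrofurans. Compounds during the refolding cycle span 83 µM to 38 nM (3-fold series).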

[10] = tested on: FHC; assay: Cytotoxicity against human FHC cells assessed as reduction in cell viability incubated for 48 hrs by alamar blue assay; type: cell-based
Method in brief: (§1)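 Alamar Blue viability: cells grown to ~80–90% confluency, seeded 1,500 per well and cultured 24 h without compound, then compound added for a further 48 h; resazurin reagent added and fluorescence monitored over time.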

[11] = Cytotoxicity against human FHs74Int cells assessed as reduction in cell viability incubated for 48 hrs by alamar blue assay; type: cell-based; method in brief: as §1
[12] = Selectivity index, ratio of CC50 for human FHC cells to EC50 for Escherichia coli; type: toxicity; conditions: read-out: Ratio CC50/EC50
[13] = Selectivity index, ratio of CC50 for human FHs 74 cells to EC50 for Escherichia coli; type: toxicity; conditions: read-out: Ratio CC50/EC50
[14] = tested on: Escherichia coli; assay: Antibacterial activity against Escherichia coli assessed as reduction in bacterial growth measured for 12 day serial passage incubated for 24 hrs by serial dilution method; type: functional, organism-based
Method in brief: (§2)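 NEB 5-alpha E. coli (DH5α derivative); 12-day liquid-culture serial passage. Dilute culture (OD600 = 0.01) grown 24 h with inhibitors in dose-response, in duplicate. EC50 taken from OD600 readings. Each day, bacteria were sub-cultured from the well with the highest inhibitor concentration still reaching OD600 > 0.2. Resistant strains were retested in a follow-up 24 h proliferation assay after 4×12 h passages without inhibitor, and were cross-tested against the other inhibitors.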

[15] = tested on: Escherichia coli; assay: Antibacterial activity against Nitrofurantoin-resistant Escherichia coli assessed as reduction in bacterial growth measured for 12 day serial passage incubated for 24 hrs by serial dilution method; type: functional, organism-based; method in brief: as §2
[16] = tested on: Escherichia coli; assay: Antibacterial activity against Nifuroxazide-resistant Escherichia coli assessed as reduction in bacterial growth measured for 12 day serial passage incubated for 24 hrs by serial dilution method; type: functional, organism-based; method in brief: as §2
[17] = tested on: Escherichia coli; assay: Antibacterial activity against Escherichia coli harbouring NfsA and NfsB mutant assessed as reduction in bacterial growth measured for 12 day serial passage incubated for 24 hrs by serial dilution method; type: functional, organism-based; method in brief: as §2
[18] = tested on: Escherichia coli; assay: Antibacterial activity against 5-chloro-N-[(5-nitro-2-furyl)methyleneamino]thiophene-2-carboxamide-resistant Escherichia coli assessed as reduction in bacterial growth measured for 12 day serial passage incubated for 24 hrs by serial dilution method; type: functional, organism-based; method in brief: as §2

## O=C(N/N=C/c1ccc([N+](=O)[O-])o1)c1cccs1
[1]
  EC50: 24 µM
[2]
  EC50: 7.1 µM
[3]
  EC50: 16 µM
[4]
  EC50: 82 µM
[5]
  EC50: > 100 µM
[6]
  EC50: 40 µM
[7]
  EC50: 0.42 µM
[8]
  IC50: > 100 µM
[9]
  IC50: 7.7 µM
[10]
  CC50: 83 µM
[11]
  CC50: 71 µM
[12]
  selectivity ratio: 198
[13]
  selectivity ratio: 168

## O=C(N/N=C/c1ccc([N+](=O)[O-])o1)c1ccccc1
[1]
  EC50: 31 µM
[2]
  EC50: 10 µM
[3]
  EC50: 36 µM
[4]
  EC50: > 100 µM
[5]
  EC50: > 100 µM
[6]
  EC50: > 100 µM
[7]
  EC50: 2.1 µM
[8]
  IC50: > 100 µM
[9]
  IC50: 12 µM
[10]
  CC50: > 100 µM
[11]
  CC50: 94 µM
[12]
  selectivity ratio: > 48
[13]
  selectivity ratio: 45

## CN(C)c1ccc(C(=O)N/N=C/c2ccc([N+](=O)[O-])o2)cc1
[1]
  EC50: > 100 µM
[2]
  EC50: 34 µM
[3]
  EC50: > 100 µM
[4]
  EC50: > 100 µM
[5]
  EC50: > 100 µM
[6]
  EC50: > 100 µM
[7]
  EC50: 10 µM
[8]
  IC50: 26 µM
[9]
  IC50: 12 µM
[10]
  CC50: > 100 µM
[11]
  CC50: 93 µM
[12]
  selectivity ratio: > 10
[13]
  selectivity ratio: 9.3

## O=C(N/N=C/c1ccc([N+](=O)[O-])o1)c1ccc(Cl)s1
[14]
  EC50: 20 µM
[15]
  Activity: Active
[16]
  Activity: Active
[17]
  Activity: inactive
[1]
  EC50: 12 µM
[2]
  EC50: 3 µM
[3]
  EC50: 19 µM
[4]
  EC50: 72 µM
[5]
  EC50: > 100 µM
[6]
  EC50: 49 µM
[7]
  EC50: 0.45 µM
[8]
  IC50: 88 µM
[9]
  IC50: 3.2 µM
[10]
  CC50: 53 µM
[11]
  CC50: 85 µM
[12]
  selectivity ratio: 119
[13]
  selectivity ratio: 190
[18]
  Activity: inactive

## COc1ccc(C(=O)N/N=C/c2ccc([N+](=O)[O-])o2)cc1
[1]
  EC50: 22 µM
[2]
  EC50: 8.1 µM
[3]
  EC50: > 100 µM
[4]
  EC50: > 100 µM
[5]
  EC50: > 100 µM
[6]
  EC50: > 100 µM
[7]
  EC50: 1.9 µM
[8]
  IC50: 69 µM
[9]
  IC50: 10 µM
[10]
  CC50: > 100 µM
[11]
  CC50: 75 µM
[13]
  selectivity ratio: 40

## O=[N+]([O-])c1ccc(O)c2ncccc12 [NITROXOLINE]
[1]
  EC50: 18 µM
[2]
  EC50: 9.5 µM
[3]
  EC50: 2.8 µM
[4]
  EC50: 2.5 µM
[5]
  EC50: 99 µM
[6]
  EC50: 6.6 µM
[7]
  EC50: 4 µM

## O=C1CN(/N=C/c2ccc([N+](=O)[O-])o2)C(=O)N1 [NITROFURANTOIN]
[14]
  EC50: 20 µM
[15]
  Activity: inactive
[16]
  Activity: inactive
[17]
  Activity: inactive
[1]
  EC50: 38 µM
[2]
  EC50: 27 µM
[3]
  EC50: 40 µM
[4]
  EC50: > 100 µM
[5]
  EC50: > 100 µM
[6]
  EC50: 36 µM
[7]
  EC50: 0.69 µM
[8]
  IC50: > 100 µM
[9]
  IC50: 84 µM
[10]
  CC50: > 100 µM
[11]
  CC50: > 100 µM
[18]
  Activity: inactive

## O=C(N/N=C/c1ccc([N+](=O)[O-])o1)c1ccc(O)cc1 [NIFUROXAZIDE]
[14]
  EC50: 20 µM
[15]
  Activity: Active
[16]
  Activity: Active
[17]
  Activity: inactive
[1]
  EC50: 8.1 µM
[2]
  EC50: 16 µM
[3]
  EC50: 37 µM
[4]
  EC50: > 100 µM
[5]
  EC50: > 100 µM
[6]
  EC50: 54 µM
[7]
  EC50: 0.87 µM
[8]
  IC50: > 100 µM
[9]
  IC50: 19 µM
[10]
  CC50: 61 µM
[11]
  CC50: 79 µM
[12]
  selectivity ratio: 70
[13]
  selectivity ratio: 91
[18]
  Activity: Active

## O=C(N/N=C/c1ccc([N+](=O)[O-])o1)c1ccncc1
[1]
  EC50: 13 µM
[2]
  EC50: 9.5 µM
[3]
  EC50: 42 µM
[4]
  EC50: 54 µM
[5]
  EC50: > 100 µM
[6]
  EC50: 73 µM
[7]
  EC50: 2.4 µM
[8]
  IC50: > 100 µM
[9]
  IC50: 23 µM
[10]
  CC50: 61 µM
[11]
  CC50: 90 µM
[12]
  selectivity ratio: 26
[13]
  selectivity ratio: 38
